HIV Env fusion – HIV envelope-mediated fusion inhibition; HeLa-JRFL Env/CEM21 cell fusion, luciferase; inhibition, % at 12.3 µM; 360,000 tested, 1.1% active;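 active = mean replicate inhibition score of at least 50 and every replicate individually at or above 50; inconclusive = only one of the two criteria met; inactive = mean below 50 and not all replicates reaching 50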;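 note: 0% = plate neutral controls and 100% = maraviroc near 300 nM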
Arrestin-AP2 inh – blocks beta-arrestin peptide binding to AP2 adaptin; FITC-arrestin peptide / GST-AP2 beads, flow cytometry; AP2 beta2 appendage carries R879A mutation; 340,000 tested, 0.31% active; inhibition, % at 10 µM;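 active = inhibition above a set limit, near 3 SD of compounds lacking own fluorescence, cut at about 54% in these data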;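 note: plate controls were DMSO wells for no effect and 5 µM unlabelled arrestin peptide for full effect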
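Material – GST-tagged AP2 beta2-adaptin appendage (R879A) on 4 µm glutathione beads · Probe or stimulus – fluorescein-tagged arrestin peptide at 50 nM final · Timing – 12 min plus 1 h, RT · Detection – bead flow cytometry, FITC channel · Read-out basis – inhibition as reduced fluorescein signal on beads, percent · Medium – PBS plus Tween 20 (0.05%) and BSA (0.1%)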
Rtt109 HAT inh – C. albicans Rtt109 histone acetyltransferase inhibition. 330,000 tested, 0.16% active. purified Rtt109/Vps75, ThioGlo CoA-SH fluorescence, 4 h. Q5AAJ8. inhibition, % at 34.9 µM;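 active = inhibition of at least 50% in every replicate; inconclusive = best replicate reaches 50% inhibition but some replicates fall short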
Target sequence (Q5AAJ8 whole entry, looked up): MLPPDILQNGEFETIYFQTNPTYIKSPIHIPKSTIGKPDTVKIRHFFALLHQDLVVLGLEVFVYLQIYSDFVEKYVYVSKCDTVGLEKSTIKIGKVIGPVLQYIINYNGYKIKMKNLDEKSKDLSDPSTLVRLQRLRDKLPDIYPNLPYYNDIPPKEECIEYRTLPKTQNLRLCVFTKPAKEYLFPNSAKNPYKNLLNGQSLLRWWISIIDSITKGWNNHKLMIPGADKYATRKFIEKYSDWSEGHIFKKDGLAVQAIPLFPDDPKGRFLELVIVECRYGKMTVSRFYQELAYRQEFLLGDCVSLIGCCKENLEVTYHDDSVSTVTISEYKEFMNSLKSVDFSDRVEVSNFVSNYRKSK
PAX8 inh HTS – PAX8 transcriptional activity inhibition. RMG-I TPO-luciferase reporter, SteadyGlo, 24 h. inhibition, % at 12.6 µM. 360,000 tested, 1.2% active. AID 652154;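 active = mean replicate inhibition at least 60% with every replicate also reaching 60%; inconclusive = only one of the two criteria is met; inactive = mean below 60% and not all replicates reaching 60%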;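 note: luciferase light reporting Pax8 driven TPO promoter activity; plate controls were median of neutral control wells for no effect and mitoxantrone controls for full effect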
PfHsp90 set2 – growth inhibition of yeast expressing Plasmodium Hsp90; S. cerevisiae expressing PfHsp90, BacTiter-Glo ATP, 48 h; yeast lacking PDR1 and PDR3 efflux regulators; inhibition, % at 9.4 µM; 310,000 tested, 0.32% active; AID 504621;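 active = every replicate shows inhibition above about 80%, whatever the replicate mean, limit read from the data; inconclusive = mean inhibition reaches the set limit but some replicate falls short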;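 note: 0% = DMSO neutral controls and 100% = 20 µM radicicol positive controls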
Glyco luc inh – blocks N-linked glycosylation in D54 reporter cells. 360,000 tested, 0.23% active. reporter increase, % at 12.5 µM. D54 ERlucT glycosylation luciferase reporter, 24 h; percent of 100 nM tunicamycin response;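 active = mean luciferase reporter signal, scaled so untreated is 0 and the glycosylation-blocking control 100, at or above a set limit in every replicate; inconclusive = mean reaches the limit but not every replicate does; inactive = mean below the limit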;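 note: luciferase carries N-glycosylation sites so blocking glycosylation raises the light; 0% = median of neutral control wells and 100% = median of 100 nM tunicamycin wells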
Active calls of the source: *; ? = inconclusive; . = not tested or not shown; [ ] = another dose, or the depositor's remark. Compounds with a hit are over-represented: about 2.3% of the library has one in this group of screens.

SMILES	HIV Env fusion	Arrestin-AP2 inh	Rtt109 HAT inh	PAX8 inh HTS	PfHsp90 set2	Glyco luc inh
O=C1CC(c2cccc([N+](=O)[O-])c2)c2ccc3ccccc3c2N1 (centres undefined)	93.1*	3.2	-6.8	.	-27.4	-0.8
O=C(C[C@H]1CC[C@@H]2[C@H](COC[C@@H](O)CN2S(=O)(=O)c2cccc(F)c2)O1)Nc1ccc(-c2ccccc2)cc1	.	.	.	72.5*	.	.
CC(C)[C@H](CN(N=O)[C@@H](Cc1ccccc1)CN(C)N=O)N(CCc1ccccc1)N=O	67.6*	2.5	-7.6	-3.5	-29.9	-4.1
Cc1[nH]n(-c2ccc([N+](=O)[O-])cc2)c(=O)c1C=NCCN1CCN(C(=O)c2cccc(F)c2)CC1	-8.7	21.8	13.1	-24.8	84.3*	1.6
Cc1ccc(/C=C/C(=O)NCc2ccc(S(N)(=O)=O)cc2)o1	27.8	10.4	72.4*	5.5	0.4	-1.0
CN1c2ccc(C#Cc3cccnc3)cc2[C@H]2[C@H](CCN2S(=O)(=O)c2ccc(F)cc2)[C@@H]1CO	.	.	.	1.3	.	.
C/C(=N\NC(=O)c1cc(-c2cccs2)nc2ccccc12)c1ccccn1	-29.6	-1.2	-3.2	79.3*	1.3	-13.8
CCCOc1cc(NCc2ccccc2)c2ncn(C(C)C)c2c1	-12.1	-4.5	2.4	24.8	6.2	-7.1
Cn1nnnc1Sc1ncnc2scc(-c3cccc(Br)c3)c12	-105.7	5.2	-1.6	90.7*	-8.2	-2.6
COCC(=O)Nc1ccc2c(c1)C(=O)N(C)[C@H]1CC[C@H](CC(=O)O)O[C@@H]1CO2	0.9[16.7 µM]	.	.	-5.6	.	.
CCOC(=O)C1CCN(c2c(N3CCN(c4ccccc4OC)CC3)c(=O)c2=O)CC1	3.8	-1.7	-6.6	3.4	3.0	-0.2
CN(C)CC1CCC/C(=C\c2ccc(OC(=O)c3ccc(Cl)cc3)cc2)C1=O (centres undefined)	59.7*	38.1	-13.8	.	2.9	-11.8
C[C@@H]1CN([C@H](C)CO)C(=O)c2cc(NC(=O)CCCCCC(=O)Nc3ccccc3N)ccc2O[C@@H]1CN(C)Cc1ccc(C(F)(F)F)cc1	.	.	.	94.6*	.	.
C[C@@H]1CN([C@H](C)CO)C(=O)c2cc(NC(=O)CCC(F)(F)F)ccc2O[C@@H](C)CCCCO[C@H]1CN(C)S(C)(=O)=O	7.8[16.7 µM]	.	.	-12.9	.	.
COc1ccc(-c2cc(NC=O)c3ncc(-c4ccc(C(C)=O)cc4)n3c2)cn1	-58.4	.	.	64.8*	.	-0.4
COC(=O)C[C@H]1C=C[C@H](NC(=O)c2ccccn2)[C@@H](CO)O1	71.6*	.	.	-9.0	.	.
Cc1ccc(S(=O)(=O)N(C)C[C@H]2Oc3ccc(NS(=O)(=O)c4ccc(F)cc4)cc3CC(=O)N([C@H](C)CO)C[C@H]2C)cc1	-6.2[16.7 µM]	.	.	103.6*	.	.
O=C(CSc1nc2ccccc2c(=O)[nH]1)N1CCN(S(=O)(=O)c2ccccc2)CC1	.	-1.0	9.7	.	-5.2	2.2
C[C@@H]1CCCCO[C@H](CN(C)S(=O)(=O)c2ccc(Cl)cc2)[C@@H](C)CN([C@@H](C)CO)C(=O)c2cc(NC(=O)NC3CCCCC3)ccc2O1	12.8[16.7 µM]	.	.	23.2	.	.
Cc1c(NS(=O)(=O)c2ccc3c(c2)OCCO3)cccc1-c1nc2cccnc2s1	44.4*	23.2	19.0	7.4	-30.0	-4.5
COc1ccc(-c2nn(Cc3ccccc3)cc2C(=O)N2CCN(c3ccccn3)CC2)cc1OC	-1.6	3.3	4.2	4.1	.	1.0
C[C@@H]1CN([C@@H](C)CO)S(=O)(=O)c2ccc(-c3ccccc3F)cc2O[C@H]1CN(C)Cc1cccnc1	.	.	.	17.6	.	.
CN1C(=O)c2cc(NC(=O)Nc3ccc(Cl)cc3)ccc2OC[C@H]2O[C@@H](CC(=O)O)CC[C@H]21	1.5[16.7 µM]	.	.	-2.0	.	.
CC[n+]1c(/C=C2/C=C(C)CC(C)C2)sc2ccccc21 (centres undefined)	7.7	5.2	-4.7	22.9	-1.7	3.3
CC(C)CC(=O)/C(=C\c1ccc(Cl)cc1Cl)n1cncn1	.	0.1	10.3	.	129.2*	-17.7
SMILES	HIV Env fusion	Arrestin-AP2 inh	Rtt109 HAT inh	PAX8 inh HTS	PfHsp90 set2	Glyco luc inh
C[C@@H]1CCCCO[C@@H](CN(C)C(=O)Nc2ccc3c(c2)OCO3)[C@H](C)CN([C@H](C)CO)C(=O)c2cc(NC(=O)Nc3ccc(F)cc3)ccc2O1	-23.6[16.7 µM]	.	.	35.5	.	.
Cc1ccc(-c2nn3c(C)nnc3c3ccccc23)cc1S(=O)(=O)N(C)CCO	.	-4.5	-2.2	.	-7.6	26.7*
O=C(C[C@@H]1C[C@@H]2c3cc(NC(=O)C4CCC4)ccc3O[C@@H]2[C@H](CO)O1)NCc1cccnc1	15.9[16.7 µM]	.	.	-17.2	.	.
O=C(C[C@H]1C[C@H]2c3cc(NC(=O)c4ccc5c(c4)OCO5)ccc3O[C@H]2[C@@H](CO)O1)NCc1ccccn1	-5.6[16.7 µM]	.	.	-10.9	.	.
O=C1C(=Cc2ccccc2O)SC(=S)N1CCCN1CCOCC1	85.4*	.	.	25.8	.	-0.5
CCCNC(=O)N1C[C@@H](O)COC[C@@H]2O[C@@H](CC(=O)NCc3ccncn3)CC[C@H]21	1.3[16.7 µM]	.	.	-19.2	.	.
CN1CCN(C(=O)c2cc(COc3c(F)cccc3F)on2)CC1c1ccccc1 (centres undefined)	14.7	12.3	5.7	-7.9	109.7*	0.2
COC(=O)c1cc(-c2c(-c3cc(OC)c(OC)c(OC)c3)noc2C)cc([N+](=O)[O-])c1	-11.0	9.2	13.6	0.4	-8.1	6.8
COc1ccc(C(O)(CCC(C)C)C(CN2CCOCC2)c2ccccc2)cc1 (centres undefined)	73.0*	16.2	-1.6	-6.2	11.7	-9.1
COc1ccc(N(CC(=O)NCCSCc2ccc(Cl)cc2)S(C)(=O)=O)cc1Cl	120.5*	25.4	9.6	12.3	-8.2	-1.6
O=C(Nc1nnc(S(=O)(=O)N2CCCCCC2)s1)c1ccc(Cl)cc1	7.3	9.1	13.6	7.6	-4.3	-1.1
COc1cccc(CNC(=O)C2CCC(=O)N(CCc3cccc(F)c3)C2)c1 (centres undefined)	.	28.7	-3.4	.	-5.6	-0.7
COc1ccc(S(=O)(=O)N[C@@H]2CC[C@@H](CC(=O)NCCc3ccncc3)O[C@H]2CO)cc1	-16.4[16.7 µM]	.	.	-21.9	.	.
CC(=O)N(c1ccc2oc(=O)sc2c1)S(=O)(=O)c1ccccc1	.	2.9	67.5*	.	-22.4	2.5
CCOc1ccc(-c2c[n+]3c(n2-c2ccccc2)CCCCC3)cc1	40.8	-2.3	-7.4	80.1*	-6.5	-2.0
CN1CCN(C(=O)C[C@H]2CC[C@@H]3[C@H](COc4ccc(NC(=O)C5CC5)cc4C(=O)N3C)O2)CC1	-18.1[16.7 µM]	.	.	-2.6	.	.
Cc1noc(C)c1S(=O)(=O)N(C)C[C@@H]1OCCCC[C@H](C)Oc2ccc(NC(=O)Nc3ccc(F)cc3)cc2C(=O)N([C@H](C)CO)C[C@@H]1C	-114.1[16.7 µM]	.	.	61.0*	.	.
COc1cccc(-c2ccc3c(c2)[C@H]2[C@H](CCN2C(=O)c2ccccc2F)[C@H](CO)N3C)c1	.	.	.	85.5*	.	.
Cc1cc(-c2ccccc2)nc(N/N=C/c2ccc(O)cc2O)n1	-4.7	-16.4	-1.9	20.3	-5.3	1.0
C[C@H](CO)N1C[C@H](C)[C@@H](CN(C)S(=O)(=O)c2ccc(F)cc2)Oc2ccc(NS(=O)(=O)c3cn(C)cn3)cc2CC1=O	64.1*[16.7 µM]	.	.	.	.	.
Cc1ccc(-n2c(-c3ccccc3)c[n+]3c2CCC3)cc1	62.3*	13.0	-0.3	52.2	-0.2	-1.7
